CAL PDZ FP-1: inhibitors of human CAL PDZ peptide binding. purified CAL PDZ, TMR-peptide fluorescence polarization, 1 h. 300,000 tested, 0.92% active. inhibition, % at 24.9 µM. AID 602252;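 active = mean inhibition of at least 30% with at least half of replicates also reaching 30%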;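 also: 0% = DMSO neutral control and 100% = excess unlabeled competitor peptide PRC23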
ERp5 inh: inhibitors of human ERp5; Q15084; ERp5 insulin aggregation, absorbance 650 nm, 90 min; inhibition, % at 9.99 µM; 350,000 tested, 0.05% active; AID 651711;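 active = mean replicate inhibition above about 25%, with every replicate also reaching it, limit read from the data, passing the limit was not always enough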
CAL PDZ FP-2: human CAL PDZ-peptide interaction inhibition. Q9HD26. purified CAL PDZ, TMR-peptide fluorescence polarization, 1 h. inhibition, % at 20 µM. 330,000 tested, 0.02% active;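 active = highest replicate inhibition of at least 40%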;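 also: plate controls were DMSO neutral control wells for no effect and unlabeled competitor peptide control wells for full effect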
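Read-out basis: mP drop reported as inhibition | Assay system: Tagged CAL PDZ protein CerCALP, purified | Benchmarks: Unlabelled peptide for full inhibition, DMSO wells as neutral | Schedule: 1 h incubation at room temperature before polarization reading | Buffer or medium: Sodium phosphate/NaCl buffer pH 7.4 with TCEP, IgG, Thesit | Doses: Single point, 20 µM | Measured by: Fluorescence polarization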
ERAP1 inh: inhibitors of human ERAP1 aminopeptidase | AID 652197 | 340,000 tested, 0.15% active | Q9NZ08 | recombinant ERAP1, Leu-AMC fluorescence, 60 min | inhibition, % at 10.7 µM;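 active = mean replicate inhibition of at least 30%, or all replicates individually reaching that 30% level; inactive = mean below 30% and not every replicate reaching it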;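 also: 0% = neutral control wells and 100% = L-leucinethiol positive control wells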
Target sequence (Q9NZ08 whole entry, looked up): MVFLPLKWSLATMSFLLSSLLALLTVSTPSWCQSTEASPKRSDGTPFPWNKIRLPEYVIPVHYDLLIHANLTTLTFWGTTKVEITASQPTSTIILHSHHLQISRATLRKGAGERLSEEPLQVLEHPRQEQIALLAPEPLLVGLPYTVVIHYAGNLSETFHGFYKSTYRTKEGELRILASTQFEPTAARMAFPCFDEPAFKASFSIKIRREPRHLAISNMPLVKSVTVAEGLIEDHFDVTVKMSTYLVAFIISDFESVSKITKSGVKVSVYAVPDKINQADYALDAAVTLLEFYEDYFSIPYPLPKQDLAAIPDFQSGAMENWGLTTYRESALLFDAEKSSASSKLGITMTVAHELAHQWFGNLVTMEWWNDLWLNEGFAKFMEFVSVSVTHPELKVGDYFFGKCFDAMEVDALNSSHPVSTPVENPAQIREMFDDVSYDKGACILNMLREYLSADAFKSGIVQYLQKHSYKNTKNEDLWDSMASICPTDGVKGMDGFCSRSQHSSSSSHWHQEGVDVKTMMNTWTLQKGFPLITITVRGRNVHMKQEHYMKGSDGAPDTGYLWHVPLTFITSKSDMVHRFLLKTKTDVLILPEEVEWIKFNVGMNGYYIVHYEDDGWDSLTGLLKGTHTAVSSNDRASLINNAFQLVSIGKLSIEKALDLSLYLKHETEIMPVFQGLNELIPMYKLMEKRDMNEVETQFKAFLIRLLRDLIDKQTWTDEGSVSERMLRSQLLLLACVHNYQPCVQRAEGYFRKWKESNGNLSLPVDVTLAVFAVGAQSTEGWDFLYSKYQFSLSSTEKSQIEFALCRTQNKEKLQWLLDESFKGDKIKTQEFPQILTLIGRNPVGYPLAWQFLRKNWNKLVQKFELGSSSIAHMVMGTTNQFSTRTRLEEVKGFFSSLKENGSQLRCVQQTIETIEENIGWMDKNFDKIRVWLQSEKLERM
PDI turbidity: PDI (human) enzyme inhibition | P07237 | PDI insulin aggregation turbidity, A650, 90 min | inhibition, % at 10 µM | 350,000 tested, 0.052% active | AID 588391;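 active = mean inhibition across replicates of 30% or more, whatever share of single replicates reach that level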
Rin1-Abl PPI inh: inhibitors of human Rin1-Abl protein interaction | TR-FRET Rin1/Abl binding, biochemical | inhibition, % at 7.35 µM | 360,000 tested, 0.4% active | AID 588664; in the data active = inhibition above about 5%, passing the limit was not always enough
* hit, by the source's call; . = no result shown. Rows were chosen to be rich in hits. Some 1.1% of all compounds tested hit in one or more screens of this group.

SMILES	CAL PDZ FP-1	ERp5 inh	CAL PDZ FP-2	ERAP1 inh	PDI turbidity	Rin1-Abl PPI inh
CCN(CC(=O)NCc1cccs1)C(=O)c1ccccc1Cl	51.8*	4.1	-0.9	0.3	1.8	-2.5
CCN1C(=O)[C@H]2[C@@H](c3ccc(-c4ccc(Cl)c(Cl)c4)cc3)N3CCCC[C@@]3(C(=O)OC)[C@H]2C1=O	34.6*	-3.1	-1.1	4.1	-3.3	4.0
O=C(C[C@H]1C[C@H]2c3cc(NC(=O)c4ccc5c(c4)OCO5)ccc3O[C@H]2[C@H](CO)O1)NCC1CC1	.	0.1	.	-0.2	.	.
CCN(CC)c1ccc(-c2nn3c(-c4n[nH]c5c4CCC5)nnc3s2)cc1	.	.	0.6	.	-4.6	-2.8
COc1ccc2c3c([nH]c2c1)[C@@H](CO)N(C(=O)C1CCOCC1)CC31CCN(Cc2nccs2)CC1	.	-0.9	.	-0.7	.	.
C[C@H]1CN([C@@H](C)CO)C(=O)Cc2cc(NC(=O)Cc3cn(C)c4ccccc34)ccc2O[C@@H]1CN(C)CC1CCCCC1	.	7.8	.	-2.3	.	.
CCOC(=O)/C=C1\SCC(=O)N1Cc1nnc(-c2ccccc2Br)o1	59.8*	.	-1.9	.	8.4	1.7
O=C(CNc1cccc([N+](=O)[O-])c1)NCCCc1ccccc1	38.4*	-0.4	-0.3	-3.8	-11.1	-1.1
CC1(CC(=O)N/N=C/c2ccc(-c3ccc(C(=O)O)cc3)o2)OCCO1	-2.7	-4.2	-2.0	9.9	2.7	-1.7
O=C(CSc1nnc2ccc(-c3ccc(F)cc3)nn12)N1CCCC1	-5.6	-4.9	-1.1	34.0*	-1.0	-2.3
COCC(=O)N1CCC2(CC1)CN(Cc1ccccc1F)[C@H](CO)c1[nH]c3cc(OC)ccc3c12	.	0.4	.	-15.4	.	.
CNC[C@H]1Oc2ccc(NC(=O)Cc3cn(C)c4ccccc34)cc2CC(=O)N([C@H](C)CO)C[C@H]1C	.	4.5	.	8.8	.	.
C#CCOCCOCCOCCNc1nc(N2CCN(C(=O)CCCCCCCCCCNC(=O)[C@H](CCC(=O)O)n3cc(CCCCCN)nn3)CC2)nc(N2CCN(C(=O)CCCCCCCCCCNC(=O)[C@@H]([C@H](C)O)n3cc(C)nn3)CC2)n1	-4.0	.	0.1	.	2.3	7.1
Cc1noc(C)c1NC(=O)Nc1ccc2c(c1)CC(=O)N([C@@H](C)CO)C[C@H](C)[C@H](CN(C)Cc1ccc(-c3ccccc3)cc1)O2	.	-5.0	.	0.4	.	.
Cc1ccc(O)c(C(=O)c2cc(C#N)c(=O)n(-c3c(C)n(C)n(-c4ccccc4)c3=O)c2)c1	-1.1	.	0.5	.	18.8	2.6
CSC1=NS(=O)(=O)c2c(C)nn(C)c2S1	.	-4.8	-0.1	86.7*	6.1	0.6
Cc1cccc(C(=O)NCC(=O)OCC(=O)c2cc(C)n(CC3CCCO3)c2C)c1 (centres undefined)	89.5*	-4.4	-0.4	4.5	-16.2	-2.2
COc1ccc2c3c([nH]c2c1)[C@H](CO)N(C(=O)c1ccc(F)cc1)CC31CCN(C(=O)Nc2cccc(F)c2)CC1	.	66.2*	.	5.2	.	.
O=C(COc1ccccc1C(=O)Nc1ccccc1)NCCc1ccccc1	.	-4.4	-0.4	-4.1	6.7	-1.4
CN1c2ccc(Br)cc2[C@@H]2[C@@H](CCN2C(=O)c2ccc(F)cc2)[C@@H]1CO	.	-4.1	.	.	.	.
CC(=O)Oc1ccc(N2C(=O)C3C(C2=O)C(C(=O)c2ccc(Cl)cc2)N2CCCC32)cc1 (centres undefined)	26.8	-3.7	-2.8	.	2.3	-2.3
Clc1ccc(OCCCc2nc(-c3ccncc3)no2)c(Cl)c1	33.4*	.	.	.	-8.0	2.4
C[C@H](CO)N1C[C@H](C)[C@@H](CN(C)CC2CCCCC2)OCCCC[C@H](C)Oc2ccc(NC(=O)CCCCCC(=O)Nc3ccccc3N)cc2C1=O	.	1.6	.	1.7	.	.
CCCCn1c(N)c(N(CC)C(=O)c2ccco2)c(=O)[nH]c1=O	-1.4	-1.9	-0.1	83.9*	-8.4	0.4
COc1ccc(OCC(O)CNC(=O)c2ccc(Br)cc2)cc1 (centres undefined)	72.2*	.	13.3	.	-4.7	-3.3
SMILES	CAL PDZ FP-1	ERp5 inh	CAL PDZ FP-2	ERAP1 inh	PDI turbidity	Rin1-Abl PPI inh
CCOc1ccccc1OCCCC(=O)Nc1ccc(S(=O)(=O)Nc2cc(C)nc(C)n2)cc1	-6.4	-2.7	-0.6	30.2*	-11.4	0.2
Cc1cccc(NC(=O)CN2C(=O)N/C(=C/c3cc(C)n(-c4cccnc4)c3C)C2=O)c1	74.3*	-3.6	-0.4	-1.4	1.6	-2.8
Cc1ccc(CS(=O)Cc2ccc(C(=O)NCC(C)c3ccccc3)o2)cc1 (centres undefined)	82.4*	-2.5	-0.8	-3.2	7.5	0.9
C=CCn1nnnc1SCC(=O)Nc1cccc(C(F)(F)F)c1	-6.8	5.2	-1.5	103.0*	-1.9	0.3
COc1ccc(C2(c3ccc(OC)cc3)NC(=O)N(CC(=O)Nc3ccc(C(N)=O)cc3)C2=O)cc1	-5.5	4.7	-1.2	-2.1	-5.4	-0.4
O=C(CNC(=O)Cc1ccccc1)N=Nc1c(O)[nH]c2ccccc12	.	4.9	-0.3	-1.4	0.2	-1.4
Cc1ccc(/C=N/NC(=O)C[n+]2ccccc2)s1	2.0	-5.1	-0.5	.	-6.3	1.0
CC1(C)Cc2c(c(N3CCCC3)nc3sc4c(N5CCN(CCO)CC5)ncnc4c23)CO1	-4.4	-6.0	-2.6	3.6	-7.3	7.5
COc1ccc(-c2nnc(N3CCC(C)CC3)c3ccccc23)cc1	-0.5	.	-1.7	.	-0.4	0.9
CC(=O)NC12CC3CC(C1)CC(C(=O)Nc1cccc(S(=O)(=O)N4CCCCCC4)c1)(C3)C2	193.7*	-27.2	-1.9	-0.3	-2.2	1.8
Cc1nn(C)c(C(=O)Sc2cccc(Cl)c2)c1[N+](=O)[O-]	94.6*	4.4	-1.2	-6.4	9.6	-0.1
O=C(Cc1ncon1)Nc1ccc(F)c(F)c1F	78.1*	0.5	0.0	-0.4	3.3	0.2
CCCCCCCCCCCCCCC(O)C[N+](C)(CCO)CCO (centres undefined)	-4.6	6.5	0.0	64.2*	23.9	2.4
CNS(=O)(=O)c1cccc(C(=O)OCC(=O)c2cc(C)n(-c3ccc4c(c3)OCO4)c2C)c1	-2.0	.	-1.0	.	-10.6	-3.8
COc1ccc(C(=O)C[n+]2cccc(Br)c2)cc1	32.0*	3.3	0.0	-3.1	-2.6	-3.6
C#CCOCCOCCOCCNc1nc(N2CCN(C(=O)CCCCCCCCCCNC(=O)[C@H](CCCCN)n3cc(CCO)nn3)CC2)nc(N2CCN(C(=O)CCCCCCCCCCNC(=O)[C@@H]([C@H](C)O)n3cc(C)nn3)CC2)n1	-7.1	.	-2.1	.	4.0	9.6*
O=C(Cc1ccccc1)OCC(=O)c1cccc([N+](=O)[O-])c1	46.8*	0.7	-0.4	-1.8	-0.1	1.0
Oc1ccc(N2CCN(Cc3cc4c(cc3Br)OCCO4)CC2)cc1	-3.9	0.2	-2.7	-4.9	76.4*	-1.4
CCOc1ccc(NC(=O)CN(C)S(=O)(=O)c2cccs2)cc1	59.2*	.	-0.6	.	1.7	4.4
O=C1NC(=O)/C(=C/c2cccc3ccccc23)S1	-5.0	2.6	-0.1	-1.5	-4.4	-0.8
